# The sample as a whole holds a higher share of hits than the screen did.
# RORA inh – blocks the human nuclear receptor RORA; CHO-K1 Gal4-RORA LBD luciferase reporter, luminescence; 65,000 tested, 0.43% active; P35398; inhibition, % at 10 µM;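 active = inhibition above the mean of all tested compounds plus 3 SD, cut at about 52% in these data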;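 also: 0% = RORA-transfected cells with DMSO and 100% = mock-transfected cells lacking RORA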
# Target sequence (P35398 whole entry, looked up, the tested form may be a part): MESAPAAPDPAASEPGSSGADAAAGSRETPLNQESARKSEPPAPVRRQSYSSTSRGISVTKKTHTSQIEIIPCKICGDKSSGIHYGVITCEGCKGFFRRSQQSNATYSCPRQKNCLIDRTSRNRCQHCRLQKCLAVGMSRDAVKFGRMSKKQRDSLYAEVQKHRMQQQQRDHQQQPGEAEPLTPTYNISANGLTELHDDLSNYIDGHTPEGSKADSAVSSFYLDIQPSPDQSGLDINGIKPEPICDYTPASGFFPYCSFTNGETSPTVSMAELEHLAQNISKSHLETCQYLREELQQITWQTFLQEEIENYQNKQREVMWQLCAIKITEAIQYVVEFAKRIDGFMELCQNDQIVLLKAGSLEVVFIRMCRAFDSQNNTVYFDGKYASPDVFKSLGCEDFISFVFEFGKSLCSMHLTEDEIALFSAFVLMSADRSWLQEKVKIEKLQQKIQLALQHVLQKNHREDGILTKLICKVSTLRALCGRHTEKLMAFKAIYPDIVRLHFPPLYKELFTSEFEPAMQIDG
#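 Test system – CHO-K1 Gal4-RORA LBD luciferase reporter cells · Schedule – 20 h at 37 °C · Signal – luminescence from basal luciferase reporter expression · Measure – percent inhibition of basal reporter luminescence, control-normalized · Control set – -RORA mock-transfected DMSO wells 100%, +RORA DMSO wells 0%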
# * = called active by the depositor.
SMILES,RORA inh
O=C(c1ccc(Br)cc1)C1CCc2occc2C1=O (configuration not stated),0.5
CCOC(=O)CN1CC23C=CC(O2)C(C(=O)Nc2ccc(F)c(C)c2)C3C1=O (configuration not stated),21.8
O=C(OCCCN1CCCC1)C1(c2ccccc2)CCCC1,4.6
Cc1nn(-c2ccccc2)c(Cl)c1C(=O)N1CCN(c2ncnc3c2cnn3-c2ccccc2)CC1,37.2
O=C(CSCCO)Nc1cc(C(F)(F)F)ccc1Cl,12.8
O=C(/C=C\Nc1ccc2c(c1)OCO2)c1ccccn1,84.8*
Cc1cc(/C=c2/sc3nc4ccccc4n3c2=O)c(C)n1-c1ccccn1,86.7*
CCOC(=O)Cc1cc(=O)n2[nH]c(C)c(-c3ccccc3)c2n1,-5.6
O=S1(=O)C=C(Sc2nc3cc(Cl)ccc3o2)c2ccccc21,75.3*
O=C(NCc1cccs1)C1CC(=O)N(c2ccc(F)cc2)C1 (configuration not stated),-19.7
N/C(=N\S(=O)(=O)c1ccc(Cl)s1)c1ccccc1,23.8
CC(=O)N1CCc2cc(C(=O)CN3CCN(C(=O)c4ccco4)CC3)ccc21,-17.2
O=C(CN1C(=O)c2ccccc2S1(=O)=O)NCCC1=CCCCC1,14.8
COc1cccc2c(=O)n(CC(=O)N3CCN(c4ccccc4)CC3)ccc12,-16.0
CCCCC(=O)Nc1ccc(NC(=O)c2cc(OC)c(OC)c(OC)c2)cn1,13.8
Cc1ccc(Nc2cc(C)nn2-c2nc(C)cc(=O)[nH]2)cc1,87.9*
O=C(NCC1CCCO1)C1CC(=O)N(C2CCCCCC2)C1 (configuration not stated),-12.0
CCOc1ccccc1Nc1ncnc2ccccc12,-14.0
Nc1ccc(-c2nc3c(Cl)cc(N)cc3[nH]2)cc1,78.7*
CCc1ccc(NC(=O)N(CCCN2CCOCC2)C(C)c2cc3cccc(OC)c3o2)cc1 (configuration not stated),5.2
O=C1CN(C(=O)CSc2nnnn2-c2ccc(Cl)cc2)c2ccccc2N1,1.0
CN(C)CCOC(=O)C1(c2ccccc2)CCOCC1,2.6
CCOc1ccc2nc(N3CCCC(C(=O)NCCCN4CCOCC4)C3)sc2c1 (configuration not stated),2.3
C/C(N)=C(/C#N)C(=O)COC(=O)c1cc(C)n(-c2ccc(F)cc2)c1C,-67.3
CC1CCN(c2nc3ccc(C(=O)O)cc3s2)CC1,92.4*
SMILES,RORA inh
Cc1cc(C)nc(Sc2c(F)c(F)c(C(F)(F)F)c(F)c2F)n1,5.6
CCOc1ccccc1N(CC(=O)NC1CCCC1)C(=O)CCC(=O)Nc1cc(C)on1,12.6
CCOc1ccccc1C(=O)Nc1ccc(-c2nnc(-c3ccc(C)cc3)o2)cc1,10.8
Cc1cc(-c2nnco2)c(C)n1-c1ccccc1,-12.7
Cc1ccc(-n2ncc3c(NCc4ccccc4)ncnc32)cc1,-60.9
CCN(CC)S(=O)(=O)c1cccc(-c2nnc(SC(C)C#N)n2Cc2ccccc2)c1 (configuration not stated),-2.3
C=CCn1c(SCC(=O)Nc2nccs2)nnc1-c1cc2cccc(OC)c2o1,9.6
c1cncc(Oc2cccc(Oc3cccnc3)c2)c1,8.2
Cc1cc(C)n(S(=O)(=O)c2ccc3ccccc3c2)n1,18.2
COc1ccc(CN(CC(=O)NCC2CCCO2)C(=O)CCC(=O)Nc2cc(C)ccn2)cc1 (configuration not stated),-9.0
Cn1nnnc1Sc1nc(-c2cccnc2)nc2ccccc12,0.7
COc1ccc(C)cc1S(=O)(=O)N1CCN(c2cccc(C(F)(F)F)c2)CC1,9.5
Cc1cccc(NC(=O)CSc2nnc(-c3ccc(S(=O)(=O)N4CCOCC4)cc3)n2C)c1,17.0
O=C(O)CCSc1nc2ccccc2s1,54.4*
COc1cccc(-c2noc(-c3cccs3)n2)c1,-66.5
CCCc1cc(=O)[nH]c(Nc2ccc(OC)c(Cl)c2)n1,6.2
O=C(c1cc(-c2cccs2)on1)N1CCCc2ccccc21,-5.6
CCOC(=O)Nc1ccc2c(c1)N(C(=O)N1CCN(C)CC1)c1ccccc1S2,-9.1
CC(=O)N1CCc2cc(S(=O)(=O)NC3CCCc4ccccc43)ccc21 (configuration not stated),23.5
COCC(C)NC(=O)CCS(=O)(=O)c1nc(-c2ccc(OC)cc2)cc(C(F)(F)F)n1 (configuration not stated),17.2
CC(=O)OCCN(CCOC(C)=O)c1c(C)[nH]c(=O)[nH]c1=O,2.7
CCOc1ccc(OCc2ccc(C(=O)OCc3ccccn3)o2)cc1,57.9*
COc1ccc(CNC(=O)CSc2nnnn2Cc2ccccc2)cc1,-31.5
Cc1cccc(N2CC(C(=O)Nc3ccc4c(c3)OCO4)CC2=O)c1C (configuration not stated),26.5
Cc1nc2ncnn2c(C)c1CCC(=O)Nc1ccc(S(=O)(=O)N2CCCCCC2)cc1,-10.5
SMILES,RORA inh
CCOC(=O)CS(=O)(=O)c1nc(-c2ccccc2)cc(C(F)(F)F)n1,60.2*
Cc1nnc(SCC(=O)Nc2ccc3c(c2)COC3=O)n1-c1ccccc1,6.1
CCCn1nnnc1SCC(=O)N(C(C)C)C(C)C,2.8
CCOC(=O)C1CCN(c2ncnc3c2cnn3-c2ccc(Cl)cc2)CC1,66.5*
Cn1c(=O)c2c(nc(N3CCCCC3)n2CCSc2nc3ccccc3s2)n(C)c1=O,0.4
CN(C)CCN1C(=O)C(=O)/C(=C(/O)c2ccc(F)cc2)C1c1ccccc1 (configuration not stated),-23.5
Cc1ccc(-c2nc(-c3ccccc3)no2)c(Cl)c1,56.7*
Cc1nnc(SCC(=O)N2CCc3ccccc32)s1,-21.2
Cc1cc(N)c(NC2=CC(=O)CC(C)(C)C2)cc1C,-70.5
c1ccc(-c2cccc(-c3ccccn3)n2)nc1,64.2*
CCOC(=O)/C(C#N)=C1/C=CNC(=O)N1,13.0
O=C(CSc1nnc(NC(=O)CN2CCOCC2)s1)Nc1ccccc1,8.5
c1csc(CCNc2ncnc3sc4c(c23)CCC4)c1,71.7*
COc1ccc(CCNc2nnc(Sc3nnnn3-c3ccccc3)s2)cc1OC,68.9*
Cc1occc1C(=O)Nc1ccc2ccccc2c1,-120.2
COc1cccc(N2CCN(c3ncnc4c3[nH]c3ccccc34)CC2C)c1 (configuration not stated),95.3*
CC1CCN(C(=O)CSc2ccc3nnc(-c4ccccc4)n3n2)CC1,7.9
Cc1cccc(NC(=O)CSc2nnc(-c3cc(C)n(-c4ccccc4)c3C)o2)c1C,62.8*
CC1(C)CC(=O)C(C=NCC2CCCO2)=C(O)C1 (configuration not stated),0.4
O=C(c1ccc2c(c1)c(=O)oc1ccccc12)N1CCCCC1,-49.9
CN1CCN(C(=O)c2ccc(COc3ccc(Cl)cc3Cl)cc2)CC1,-4.2
CC(C)NC(=O)CCNS(=O)(=O)c1ccc(Br)cc1,7.9
Cc1ccc(S(=O)(=O)Nc2cccc3ncccc23)s1,80.2*
Cc1cccc(NC(=O)c2cnc3n(c2=O)CCS3)c1,-75.8
CC(=O)CC(C)=NCCN=C(C)CC(C)=O,17.5
SMILES,RORA inh
Cc1ccc2c(=O)c(CN(C)C3CCN(C)CC3)c(C)[nH]c2c1C,17.8
CNC(=O)CCc1nc(-c2ccc(C(C)(C)C)cc2)no1,89.3*
COc1ccc2c(-c3ccccc3)cc3nnnn3c2c1,-0.2
c1ccc(-c2onc3cc4c(cc23)OCCO4)cc1,-74.3
O=C(Nc1ccc2c(c1)OCO2)c1cccc(F)c1,-52.0
COc1ccc(S(=O)(=O)N(C)CC(=O)N2CCC(C)CC2)cc1Cl,14.8
CCOc1ncccc1C(=O)OCC(=O)Nc1cc(C(=O)OC)ccc1C(=O)OC,-26.5
Cc1cc(C)cc(Nc2ccc(C(=O)O)cc2N)c1,71.1*
CCN(CC)c1ccc(NC(=O)C2CC3CCC2C3)cc1 (configuration not stated),-54.6
